SMILES strings stand for the structures. pIC50: −log10 of the molar value. Calls of active or inactive are those of the source. No cut-off for these calls is given here.

The subject of data set [1] is Calf thymus DNA. The data set is described as follows: Binding affinity for DNA by ethidium bromide displacement assay. It counts as nucleic-acid assay. To be noted: Bos taurus. Summed up:
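Competitive ethidium bromide displacement with calf thymus DNA at 10 µg/mL in 20 mM Na phosphate buffer, 0.1 M NaCl, 1 mM EDTA, pH 7.4. The apparent DNA affinity constant is given in 10^6 M^-1 ± standard deviation, from 6 values across two independent experiments.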

In data set [2] the test system is L1210. The data set is described as follows: (§1) In vitro cytotoxicity against L1210 cells was determined after 48 hours of incubation. The class given is functional, Mus musculus. To be noted: read-out: ID50 (the source's name). Summed up: (§2)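 Exponentially growing L1210 cells were cultured in RPMI 1640 with 2 mM glutamine, penicillin/streptomycin and 10% fetal calf serum, under 5% CO2 at 37 °C. Drugs dissolved in distilled water were added to cells at 0.8 × 10^5 cells/mL for 48 h, then cells were counted. ID50 was estimated by regression of dose-response data, as the mean of two values from two independent experiments.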

For data set [3], the system named is Mus musculus. Description: In vivo antitumor activity was determined against P388 leukemia cells expressed as treated/control at the dose of (80)mg/kg;T = toxic at this dose. It counts as functional, organism-based. The procedure, abridged:
(§3)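 Following NCI protocols, 10^6 viable P388 leukemia cells were inoculated ip on day 0 into male or female CDF1 hybrid mice, 10 per test group. Compounds in distilled water were given ip (0.1 mL/10 g body weight) at various doses on days 1–5. T/C = median survival day of treated / median survival day of negative controls × 100.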

The test system of data set [4] is Mus musculus. Description: In vivo antitumor activity was determined against P388 leukemia cells expressed as treated/control at the dose of (1.25-40)mg/kg; IA = Inactive. The class given is functional, organism-based. Summed up: as §3
Data set [5] has as its system Mus musculus. Description: In vivo antitumor activity was determined against P388 leukemia cells expressed as treated/control at the dose of (0.30-60)mg/kg; IA = Inactive. The class given is functional, organism-based. Summed up:
as §3

The subject of data set [6] is Mus musculus. Description: In vivo antitumor activity was determined against P388 leukemia cells expressed as treated/control at the dose of (5-50)mg/kg; IA = Inactive. It counts as functional, organism-based. Summed up:
as §3

Data set [7] concerns Mus musculus. The data set is described as follows: In vivo antitumor activity was determined against P388 leukemia cells expressed as treated/control at the dose of (2.5-20)mg/kg(nontoxic at highest dose tested.); IA = Inactive. The class given is functional, organism-based. Summed up: as §3
Data set [8] relates to Mus musculus. The data set is described as follows: In vivo antitumor activity was determined against P388 leukemia cells expressed as treated/control at the dose of (5-100)mg/kg (nontoxic at highest dose tested.); IA = Inactive. It counts as functional, organism-based. Summed up: as §3
A short description of data set [9]: as §1. The class given is cell-based. To be noted: mouse, read-out: ID50. Summed up:
as §2

In data set [10] the test system is Mus musculus. The data set is described as follows: In vivo antitumor activity was determined against P388 leukemia cells expressed as treated/control at the dose of 40 mg/kg; T = toxic at this dose. The class given is organism-based. Also noted: dose 40 mg/kg. Summed up:
as §3

Data set [11] deals with Mus musculus. The data set is described as follows: In vivo antitumor activity was determined against P388 leukemia cells expressed as treated/control at the dose of (2.5-20)mg/kg; IA = Inactive. The class given is functional, organism-based. Summed up: as §3
For data set [12], the system named is Mus musculus. The data set is described as follows: In vivo antitumor activity was determined against P388 leukemia cells expressed as treated/control at yhe dose of 2.5-40 mg/kg; IA = Inactive. It counts as functional, organism-based. Summed up: as §3
Data set [13] relates to Mus musculus. Description: In vivo antitumor activity was determined against P388 leukemia cells expressed as treated/control at the dosae of (2.5-40)mg/kg; IA = Inactive. The class given is functional, organism-based. The procedure, abridged:
as §3

For data set [14], the system named is Mus musculus. The data set is described as follows: In vivo antitumor activity was determined against P388 leukemia cells expressed as treated/control at the dosage of 10 mg/kg. The class given is functional. The procedure, abridged: as §3
Data set [15] relates to Mus musculus. Description: In vivo antitumor activity was determined against P388 leukemia cells expressed as treated/control at the dosage of 20 mg/kg. The class given is functional. The procedure, abridged:
as §3

The subject of data set [16] is Mus musculus. Description: In vivo antitumor activity was determined against P388 leukemia cells expressed as treated/control at the dosage of 40 mg/kg. The class given is functional. Summed up: as §3
Data set [17] concerns Mus musculus. The data set is described as follows: In vivo antitumor activity was determined against P388 leukemia cells expressed as treated/control at the dose of (2.5-40)mg/kg(nontoxic at highest dose tested.); IA = Inactive. The class given is functional, organism-based. The procedure, abridged:
as §3

Data set [18] relates to Mus musculus. Description: In vivo antitumor activity was determined against P388 leukemia cells expressed as treated/control at the dose of 10 mg/kg. It counts as functional. Summed up:
as §3

For data set [19], the system named is Mus musculus. Description: In vivo antitumor activity was determined against P388 leukemia cells expressed as treated/control at the dose of 20 mg/kg. The class given is functional. Summed up:
as §3

In data set [20] the test system is Mus musculus. The data set is described as follows: In vivo antitumor activity was determined against P388 leukemia cells expressed as treated/control at the dose of 40 mg/kg. The class given is functional. Summed up: as §3
For data set [21], the system named is Mus musculus. Description: In vivo antitumor activity was determined against P388 leukemia cells expressed as treated/control at the dose of 80 mg/kg. It counts as functional. Summed up:
as §3

Data set [22] has as its system Mus musculus. The data set is described as follows: In vivo antitumor activity was determined against P388 leukemia cells expressed as treated/control at the dose of (1.25-20)mg/kg; IA = Inactive. The class given is functional, organism-based. Summed up: as §3
The subject of data set [23] is Mus musculus. Description: In vivo antitumor activity was determined against P388 leukemia cells expressed as treated/control at the dose of (5-60)mg/kg; IA = Inactive. The class given is functional, organism-based. Summed up:
as §3

Data set [24] relates to Mus musculus. Description: In vivo antitumor activity was determined against P388 leukemia cells expressed as treated/control at the dose of (1.25-80)mg/kg; IA = Inactive. The class given is functional, organism-based. The procedure, abridged: as §3

In [1], `CCN(CC)CCCN(C)c1ncc(C)c2c1c1cnccc1n2C` displayed a K aff of 3000 M⁻¹. In addition, the pIC50 in data set [2] (Mus musculus, L1210, 48 h) is 4.28. Also, the T/C entry in data set [3] is “Toxic”. Besides, the T/C result in data set [4] is “inactive”.
Regarding `CCN(CC)CCCN(C)c1[nH]cc(C)c2nc3ccncc3c1-2`, the K aff in [1] is 6000 M⁻¹. Moreover, the pIC50 in data set [2] (Mus musculus, L1210, 48 h) was 3.65. Besides, the T/C result in [5] was “inactive”.
Consider `CCN(CC)CCCNc1nccc2c1c1cnccc1n2C`, for which the K aff in data set [1] came to 17000 M⁻¹. Besides, in data set [2] (Mus musculus, L1210, 48 h), the pIC50 was 5.80. The T/C entry in [6] was “inactive”.
Consider `CCCN(CCC)CCCNc1ncc(C)c2c1c1cnccc1n2C`, for which the K aff in data set [1] was determined as 16000 M⁻¹. In data set [2] (Mus musculus, L1210, 48 h), the pIC50 was 5.07. Moreover, the T/C entry in data set [7] was “inactive”.
Take `CCN(CC)CCCCNc1ncc(C)c2c1c1cnccc1n2C`: the K aff in [1] stood at 40000 M⁻¹. In addition, the T/C result in [8] is “inactive”.
On to `CCN(CC)CCCNc1[nH]ccc2nc3ccncc3c1-2`, for which the K aff in [1] came to 15000 M⁻¹. Also, the CC50 at 48 h in data set [9] came out at 46 µM. Also, the T/C result in data set [10] is on record as “Toxic”. Also, in [11], the T/C result is “inactive”.
Compound `CCN(CC)CCNc1[nH]cc(C)c2nc3ccncc3c1-2` showed a K aff in data set [1] of 12000 M⁻¹. Moreover, the pIC50 in [2] (Mus musculus, L1210, 48 h) is 4.71. For the same compound, the T/C entry in [10] is listed as “Toxic”. In addition, the T/C entry in data set [11] was “inactive”.
In turn, `Cc1cnc(NCCCN2CCCC2)c2c3cnccc3n(C)c12` registered a K aff in data set [1] of 0.06. For the same compound, the pIC50 in data set [2] (Mus musculus, L1210, 48 h) was 5.80. Further, the T/C entry in [12] is “inactive”.
`CCN(CC)CCCNc1ncc(C)c2c1c1cnccc1n2Cc1ccccc1`: the K aff in [1] was found to be 2000 M⁻¹. Also, the pIC50 in data set [2] (Mus musculus, L1210, 48 h) was 5.19. For the same compound, the T/C result in [13] was “inactive”.
Regarding `CCN(CC)CCCNc1ncc(C)c2[nH]c3ccncc3c12`, the pIC50 in [2] was 6.47. In addition, the T/C in data set [14] came to 135; in [15], 148; in data set [16], 155.
As to `Cc1cnc(NCCCN2CCOCC2)c2c3cnccc3n(C)c12`, in data set [1], the K aff was 30000 M⁻¹. For the same compound, the pIC50 in [2] (Mus musculus, L1210, 48 h) is 5.28. Also, in [17], the T/C result was “inactive”.
`Cc1cnc(NCCCN2CCCCC2)c2c3cnccc3n(C)c12` came in with a K aff in [1] of 0.06. In [2] (Mus musculus, L1210, 48 h), the pIC50 was 5.44. In addition, the T/C result in data set [12] was “inactive”.
The compound `CCNCCCNc1ncc(C)c2c1c1cnccc1n2C` registered a K aff in [1] of 50000 M⁻¹. Further, in data set [2] (Mus musculus, L1210, 48 h), the pIC50 was 5.42. Also, the T/C stood at 127 in data set [18], 145 in [19], 138 in data set [20] and 149 in data set [21].
Compound `CCCN(CCC)CCCNc1[nH]cc(C)c2nc3ccncc3c1-2` displayed a K aff in [1] of 8000 M⁻¹. In addition, in data set [2] (Mus musculus, L1210, 48 h), the pIC50 was 5.48. For the same compound, the T/C entry in data set [22] was “inactive”.
As for `Cc1c[nH]c(NCCCN2CCOCC2)c2c3cnccc3nc1-2`, in data set [1], the K aff was found to be 20000 M⁻¹. Also, the pIC50 in data set [2] (Mus musculus, L1210, 48 h) is 4.72. Also, the T/C entry in data set [4] was “inactive”.
For `CN(C)CCCNc1nccc2c1c1cnccc1n2C`, the K aff in data set [1] stood at 20000 M⁻¹. Besides, the pIC50 in data set [2] (Mus musculus, L1210, 48 h) is 5.92. Besides, the T/C entry in [23] was “inactive”.
Regarding `Cc1c[nH]c(NCCCN2CCN(C)CC2)c2c3cnccc3nc1-2`, in data set [1], the K aff worked out at 27000 M⁻¹. Moreover, the pIC50 in data set [2] (Mus musculus, L1210, 48 h) was 4.23. The T/C entry in [24] was “inactive”.

Values taken from ChEMBL document CHEMBL1123837, “1-Amino-substituted 4-methyl-5H-pyrido[3',4':4,5]pyrrolo[3,2-c]pyridines: a new class of antineoplastic agents” (J Med Chem, 1987).
